Data taken from ChEMBL document CHEMBL2157885, “Synthesis of 1,5-diarylhaloimidazole analogs and their inhibitory activities against PGE₂ production from LPS-treated RAW 264.7 cells” (Bioorg Med Chem, 2012).

Key:
[1] = Lipophilicity, log P of the compound; format: physicochemical; conditions: octanol/water
[2] = Dissociation constant, pKa of the compound; format: physicochemical
[3] = target: T1, Prostaglandin G/H synthase 2 (Mus musculus, UniProt Q05769); assay: Inhibition of COX-2-induced PGE2 production in LPS-stimulated mouse Raw 264.7 cells preincubated for 1 hr before LPS challenge measured after 24 hrs by ELISA
T1 sequence (Q05769 whole entry): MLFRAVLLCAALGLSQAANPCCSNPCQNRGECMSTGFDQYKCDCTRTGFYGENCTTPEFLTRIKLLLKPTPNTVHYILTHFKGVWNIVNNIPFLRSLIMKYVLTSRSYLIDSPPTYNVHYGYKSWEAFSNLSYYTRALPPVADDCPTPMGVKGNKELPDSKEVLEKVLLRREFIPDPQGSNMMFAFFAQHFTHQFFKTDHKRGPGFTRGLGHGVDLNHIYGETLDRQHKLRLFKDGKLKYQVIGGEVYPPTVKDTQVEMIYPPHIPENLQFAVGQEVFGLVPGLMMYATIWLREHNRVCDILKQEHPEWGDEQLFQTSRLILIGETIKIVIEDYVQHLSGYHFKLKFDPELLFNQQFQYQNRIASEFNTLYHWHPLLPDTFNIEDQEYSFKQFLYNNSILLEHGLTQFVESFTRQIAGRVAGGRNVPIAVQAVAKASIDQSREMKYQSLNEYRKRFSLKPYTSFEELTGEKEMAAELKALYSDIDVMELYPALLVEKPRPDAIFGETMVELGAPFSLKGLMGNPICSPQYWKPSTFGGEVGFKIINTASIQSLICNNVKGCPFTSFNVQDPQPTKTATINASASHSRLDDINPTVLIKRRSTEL
Method in brief: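 RAW 264.7 cells (ATCC), cultured in DMEM with 10% FBS and 1% antibiotics at 37 °C under 5% CO₂, seeded at 2 × 10⁵ cells/well. 1 h compound pre-incubation preceded LPS addition and 24 h incubation. Medium PGE₂ quantified by ELISA; IC₅₀ reported from inhibition relative to basal and LPS-only controls.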

RAW264.7 [4] = assay: Cytotoxicity against LPS-stimulated mouse RAW264.7 cells by MTT assay; format: cell-based
Method in brief: (§1)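 Viability of ATCC RAW 264.7 cells, grown in DMEM with 10% FBS and 1% antibiotics at 37 °C under 5% CO₂, read by MTT assay with or without LPS at the compound concentrations used for the PGE₂ assay.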

RAW264.7 [5] = assay: Cytotoxicity against mouse RAW264.7 cells by MTT assay; format: cell-based; method in brief: as §1
[6] = target: T2, Prostaglandin G/H synthase 2 (Mus musculus) (UniProt Q05769); assay: Inhibition of COX-2-induced PGE2 production in LPS-stimulated mouse Raw 264.7 cells at 10 uM preincubated for 1 hr before LPS challenge measured after 24 hrs by ELISA
T2 sequence (whole entry): T1 sequence (Q05769 whole entry)
Method in brief: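 ATCC RAW 264.7 cells in DMEM with 10% FBS and 1% antibiotics, 37 °C, 5% CO₂, seeded at 2 × 10⁵ cells/well. Compound pre-incubated 1 h, then LPS added, 24 h further. PGE₂ in medium measured by ELISA. % inhibition = 100 × [1 − (treated + LPS − basal)/(LPS only − basal)]. Arithmetic means, n = 3.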

| logP [1] | pKa [2] | IC50 [3] [nM] | inhibition [6] [%] | SMILES | Activity (RAW264.7 [4]) | Activity (RAW264.7 [5]) |
| --- | --- | --- | --- | --- | --- | --- |
| 3.7 | 4.05 | 580 | 99 | CS(=O)(=O)c1ccc(-c2cnc(Br)n2-c2ccc(F)c(F)c2)cc1 | Non-toxic | Non-toxic |
|  |  | 6520 | 84 | CS(=O)(=O)c1ccc(-c2cncn2-c2ccc(F)cc2F)cc1 | Non-toxic | Non-toxic |
|  |  |  | 42 | CS(=O)(=O)c1ccc(-c2cnc(Cl)n2-c2ccc(F)cc2F)cc1 | Non-toxic | Non-toxic |
| 3.72 |  |  | 7 | CS(=O)(=O)c1ccc(-c2c(Br)ncn2-c2ccc(F)c(F)c2)cc1 | Non-toxic | Non-toxic |
| 4.44 |  |  | 81 | CS(=O)(=O)c1ccc(-c2c(Cl)nc(Cl)n2-c2ccc(F)c(F)c2)cc1 | Non-toxic | Non-toxic |
| 3.88 |  |  | 90 | CS(=O)(=O)c1ccc(-c2cnc(I)n2-c2ccc(F)c(F)c2)cc1 | Non-toxic | Non-toxic |
| 4.64 |  |  | 15 | CS(=O)(=O)c1ccc(-c2c(Br)nc(Br)n2-c2ccc(F)cc2F)cc1 | Non-toxic | Non-toxic |
|  |  |  |  | CS(=O)(=O)c1ccc(-c2cncn2-c2ccc(F)c(F)c2)cc1 | Non-toxic | Non-toxic |
| 3.64 | 1.07 | 550 | 98 | CS(=O)(=O)c1ccc(-c2c(Cl)nc(Cl)n2-c2ccc(F)cc2F)cc1 | Non-toxic | Non-toxic |
|  |  |  | 56 | CS(=O)(=O)c1ccc(-c2c(Cl)ncn2-c2ccc(F)c(F)c2)cc1 | Non-toxic | Non-toxic |
